Results on three compounds are retold here after ChEMBL document CHEMBL2396626, “Exploiting drug-resistant enzymes as tools to identify thienopyrimidinone inhibitors of human immunodeficiency virus reverse transcriptase-associated ribonuclease H” (J Med Chem, 2013).

One may read the CC50 as the concentration at which the toxic effect on the cells reaches its halfway point. The EC50 is the concentration that produces a half-maximal response. Low values mean an effect from little substance, high ones a need for much substance. Usually IC50 stands for the midpoint of a concentration-inhibition curve. Read a high IC50 as weaker potency in that assay. Usually ΔTm stands for the shift of the melting midpoint relative to a reference.

Data set [1] is described as follows: Selectivity ratio of CC50 for human CEM-SS cells to EC50 for Human immunodeficiency virus 1 RF isolate. In kind it is ADME, cell-based.
For data set [2], the target named is Human immunodeficiency virus type 1 reverse transcriptase (Human immunodeficiency virus 1) (UniProt Q72547). Briefly: Inhibition of RNase H activity of HIV-1 reverse transcriptase using 18 nucleotide 3'-fluorescein-labeled RNA/18 nucleotide 5'-dabsyl-labeled DNA hybrid as substrate by Yonetani-Theorell plot analysis in presence of beta-thujaplicinol. In short, it runs like this:
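Yonetani-Theorell: RNase H rates at 250 nM RNA/DNA substrate, fixed enzyme, thienopyrimidinone 0–5 μM against β-thujaplicinol 0, 0.125, 0.25, 0.5, 1 μM; hydrolysis started with substrate, monitored 60 min; V0/Vi plotted and fitted to two-inhibitor equation with interaction term.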

Another data set concerns CEM-SS. Briefly: Cytotoxicity against human CEM-SS cells by XTT assay. In kind it is cell-based. An outline of the steps: (§1)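 Cytopathic-protection format: HIV-1 RF isolate in human T-cell line CEM-SS, with cell viability read by XTT-based assay.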
On the technique in general: Tetrazolium assays rely on reduction of a dye to a coloured formazan, in cell work by metabolically active cells.

Data set [3] has as its system Human immunodeficiency virus 1. Description: Antiviral activity against Human immunodeficiency virus 1 RF isolate infected in human CEM-SS cells by XTT assay. The format is functional, organism-based. An outline of the steps: as §1
For data set [4], the target named is Human immunodeficiency virus type 1 integrase (Human immunodeficiency virus 1) (UniProt Q7ZJM1). Briefly: Inhibition of HIV-1 integrase using DNA duplex as substrate at 50 uM preincubated for 10 mins prior to substrate addition measured after 1 hr.
Chain of Human immunodeficiency virus type 1 integrase (Human immunodeficiency virus 1) (Q7ZJM1 as listed by the source): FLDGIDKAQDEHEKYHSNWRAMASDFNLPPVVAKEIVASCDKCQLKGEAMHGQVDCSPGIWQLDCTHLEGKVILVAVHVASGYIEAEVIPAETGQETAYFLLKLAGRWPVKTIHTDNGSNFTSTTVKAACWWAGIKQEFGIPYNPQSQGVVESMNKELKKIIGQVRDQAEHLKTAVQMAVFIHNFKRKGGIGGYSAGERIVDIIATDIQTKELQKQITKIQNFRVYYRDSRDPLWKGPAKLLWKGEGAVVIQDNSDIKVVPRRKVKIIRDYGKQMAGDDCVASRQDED
A short description of data set [5]: Inhibition of RNase H activity of HIV-1 reverse transcriptase p66/p51 T286A mutant using 18 nucleotide 3'-fluorescein-labeled RNA/18 nucleotide 5'-dabsyl-labeled DNA hybrid as substrate after 10 mins by fluorescence spectrometric analysis. Also noted: species or system Human immunodeficiency virus 1.
Data set [6] can be described thus: Inhibition of RNase H activity of HIV-1 reverse transcriptase p66/p51 R284A mutant using 18 nucleotide 3'-fluorescein-labeled RNA/18 nucleotide 5'-dabsyl-labeled DNA hybrid as substrate after 10 mins by fluorescence spectrometric analysis. Details: species or system Human immunodeficiency virus 1.
The nature of data set [7]: Inhibition of RNase H activity of HIV-1 reverse transcriptase p66/p51 C280A mutant using 18 nucleotide 3'-fluorescein-labeled RNA/18 nucleotide 5'-dabsyl-labeled DNA hybrid as substrate after 10 mins by fluorescence spectrometric analysis. Details: species or system Human immunodeficiency virus 1.
Data set [8] can be described thus: Inhibition of RNase H activity of HIV-1 reverse transcriptase p66/p51 V276A mutant using 18 nucleotide 3'-fluorescein-labeled RNA/18 nucleotide 5'-dabsyl-labeled DNA hybrid as substrate after 10 mins by fluorescence spectrometric analysis. Also noted: species or system Human immunodeficiency virus 1.
Data set [9] has as its target Human immunodeficiency virus type 1 reverse transcriptase (Human immunodeficiency virus 1, UniProt Q72547). Description: Inhibition of RNase H activity of wild type HIV-1 reverse transcriptase using 18 nucleotide 3'-fluorescein-labeled RNA/18 nucleotide 5'-dabsyl-labeled DNA hybrid as substrate after 10 mins by fluorescence spectrometric analysis.
For data set [10], the target named is Human immunodeficiency virus type 1 reverse transcriptase (Human immunodeficiency virus 1) (UniProt Q72547). Briefly: Binding affinity to HIV-1 reverse transcriptase p66/p51 assessed as decrease in melting temperature at 10 uM by differential scanning fluorimetric analysis in presence of Mg2+. On the technique in general: In DSF a fluorescence change marks the thermal transition of the protein.

For data set [11] the target is unchanged. Briefly: Binding affinity to HIV-1 reverse transcriptase p66/p51-RNA/DNA hybrid complex assessed as decrease in melting temperature at 10 uM by differential scanning fluorimetric analysis in presence of Mg2+.
For data set [12] the target is unchanged. The conditions noted are these: 500 uM.

Active and inactive are the calls of the source. No cut-off for these calls is given here.

In the case of `O=c1[nH]c(-c2ccc(O)c(O)c2)nc2sc3c(c12)CCCCC3`, the “Ratio CC50/EC50” value in data set [1] is on record as 4.3. For the same compound, the inhibition result in [2] is “Active”. This compound also had a half-maximal cytotoxic concentration (CC50) with CEM-SS of 6800 nM. In addition, in [3], the concentration giving a half-maximal response (EC50) stood at 1600 nM. Further, the inhibition entry in data set [4] was “inactive”. The half-inhibitory concentration (IC50) stood at 360 nM in [5]; 550 nM in data set [6]; 260 nM in data set [7]; 370 nM in data set [8]; 290 nM in data set [9]. The ΔTm was 0.5 °C in data set [10] and 5.9 °C in data set [11].

`Cc1sc2nc(-c3ccc(O)c(O)c3)[nH]c(=O)c2c1C`: the “Ratio CC50/EC50” value in data set [1] turned out to be 2.3. Moreover, the inhibition entry in data set [2] is “Active”. The compound also yielded a cytotoxic concentration (CC50) in the data set with CEM-SS of 8900 nM. This compound also gave an EC50 in data set [3] of 3800 nM. Moreover, the inhibition entry in [4] is “inactive”. Besides, the half-inhibitory concentration (IC50) in data set [5] came out at 280 nM; in data set [6], 300 nM; in data set [7], 320 nM; in data set [8] it was 390 nM; in [9], 260 nM. The thermal shift (ΔTm) in [10] was 0.5 °C; in data set [11], 5.8 °C.

With `CC(C)c1ccc(O)c(=O)c(O)c1`, the thermal shift (ΔTm) worked out at 2 °C in data set [12] and 0.5 °C in data set [10].
